Data on ten molecules can be found in ChEMBL document CHEMBL1127425, “Latent alkyl isocyanates as inhibitors of aldehyde dehydrogenase in vivo” (1994).

Assay [1] has as its system Rattus norvegicus. As to the kind of experiment: Compound was evaluated for blood acetaldehyde levels elicited by compound after ethanol administration to rat. Type of assay: functional. A digest of the protocol:
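Fasted male Sprague-Dawley rats (160–200 g) got test agent at 1.0 mmol/kg ip at time zero, suspended in 2% aqueous CMC (peanut oil for the trifluoroacetyl pro-prodrug and N1-EtCP). Ethanol 2.0 g/kg ip followed at 2 h. Rats were killed 1 h after ethanol and blood AcH was measured. Chlorpropamide served as positive control and vehicle alone as control. Groups of three were used, repeated with three more when active. Results are mean ± SEM, ANOVA with Newman-Keuls.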

Assay [2] addresses Aldehyde dehydrogenase, mitochondrial ALDH2 (Rattus norvegicus) (UniProt P11884). The assay can be described thus: Evaluated for inhibition of hepatic mitochondrial Aldehyde dehydrogenase (ALDH) from rat. Conditions: concentration not given here.
Assay [3] shares this target. The assay can be described thus: Evaluated for inhibition of class II mitochondrial Aldehyde dehydrogenase (ALDH) in osmotically disrupted mitochondria from rat. The following applies: concentration not given here.
Assay [4] has as its target Aldehyde dehydrogenase, mitochondrial (Rattus norvegicus) (UniProt P11884). The assay can be described thus: Compound was evaluated for inhibition of class II aldehyde dehydrogenase in intact rat liver mitochondria in vitro at 1 mM.

Sequence of Aldehyde dehydrogenase, mitochondrial ALDH2 (Rattus norvegicus) (P11884 whole entry, looked up): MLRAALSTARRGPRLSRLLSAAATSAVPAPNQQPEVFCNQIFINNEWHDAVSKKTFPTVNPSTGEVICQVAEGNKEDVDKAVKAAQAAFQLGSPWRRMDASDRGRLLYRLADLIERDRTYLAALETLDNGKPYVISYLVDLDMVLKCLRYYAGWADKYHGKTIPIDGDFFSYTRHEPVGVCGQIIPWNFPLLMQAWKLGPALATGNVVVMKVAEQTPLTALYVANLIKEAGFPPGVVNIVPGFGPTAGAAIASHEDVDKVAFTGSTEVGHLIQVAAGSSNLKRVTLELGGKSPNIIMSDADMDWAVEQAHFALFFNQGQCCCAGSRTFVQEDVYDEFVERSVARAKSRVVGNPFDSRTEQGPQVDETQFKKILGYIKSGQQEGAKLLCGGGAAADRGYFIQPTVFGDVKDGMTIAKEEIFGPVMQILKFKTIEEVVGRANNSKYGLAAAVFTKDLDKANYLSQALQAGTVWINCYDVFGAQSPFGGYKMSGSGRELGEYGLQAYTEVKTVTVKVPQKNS

For `CCCNC(=O)SCc1ccccc1`, the Acetaldehyde level in assay [1] is 550 µM.

With `CCCNC(=O)N1C(=O)c2ccccc2S1(=O)=O`, the Acetaldehyde level in assay [1] is about 500 µM.

In turn, `CCCNC(=O)NS(=O)(=O)c1ccc(Cl)cc1` [CHLORPROPAMIDE] came in with an Acetaldehyde level in assay [1] of about 170 µM.

Broadly, the inhibition is the percentage by which the read-out fell short of the control. Turning to `CCCNC(=O)N(CC)S(=O)(=O)c1ccc(Cl)cc1`, the inhibition in assay [2] was found to be 78%. The Acetaldehyde level in assay [1] is about 410 µM.

For the molecule `CCCN1C(=O)CN(S(=O)(=O)c2ccc(Cl)cc2)C1=O`, in assay [1], the Acetaldehyde level worked out at 20 µM.

In general, Inhibition refers to the relative decrease from the control value, in per cent. The low end stands for a response near the control, the high end for a response far below the control. `CCCNC(=O)N(C)S(=O)(=O)c1ccc(Cl)cc1` displayed an inhibition in assay [3] of 74%. In assay [4], this molecule showed an Inhibition of 49%.

With `CCCNC(=O)n1c(=O)cc[nH]c1=O`, in assay [1], the Acetaldehyde level came to 700 µM.

In assay [1], `CCCN(C(=O)N(CC)S(=O)(=O)c1ccc(Cl)cc1)C(=O)C(F)(F)F` came in with an Acetaldehyde level of about 450 µM.

Consider `C=CCN(C(=O)NCCC)S(=O)(=O)c1ccc(Cl)cc1`, for which the Acetaldehyde level in assay [1] was about 750 µM.

Molecule `CCCNC(=O)N1C(=O)CNC1=O` gave an Acetaldehyde level in assay [1] of about 0 µM.
